Test results taken from ChEMBL document CHEMBL1149185, “Uncharged AZT and D4T derivatives of phosphonoformic and phosphonoacetic acids as anti-HIV pronucleosides” (J Med Chem, 2004).

How the values were obtained:
[1] = Half life for hydrolysis of compound in phosphate buffer of pH 7.2 at 20 degree C; format: ADME
MT4 [2] = assay: 50% inhibition of HIV replication in MT-4 cells; format: functional; details: Homo sapiens, read-out: ID50 (the source's name)
Outline: (§1)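 HIV-1-infected MT-4 cells (MOI 0.2-0.5; cells at 2 × 10^6 cells/mL, viability >90%) in RPMI-1640 with 10% FBS, L-glutamine, gentamycin and lincomycin. Cultured 3 days with compound at 0.001-100 µg/mL, triplicate per dose. Replication measured as p24 antigen by immunoassay.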

MT4 [3] = assay: 50% inhibition of MT-4 cell proliferation.; format: functional; details: Homo sapiens, read-out: CD50 (the source's name)
Outline: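 MT-4 cells in RPMI-1640 with 10% FBS, cultured 3 days with compound at 0.001-200 µg/mL, triplicate per dose. Cell concentration and viability measured by trypan blue dye exclusion, and CD50 calculated.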

MT4 [4] = assay: Ratio of CD50 to ID50 was determined; format: functional, Homo sapiens
MT4 [5] = assay: 90% inhibition of HIV replication in MT-4 cells; format: functional, Homo sapiens; outline: as §1
[6] = Half life for the hydrolysis of compound in human blood serum; format: ADME, cell-free, Plasma

SMILES	half-life [1] [h]	IC50 (MT4 [2]) [µM]	CC50 (MT4 [3]) [µM]	IS (MT4 [4])	ID90 (MT4 [5]) [µM]	half-life [6] [h]
CCOC(=O)CP(=O)(OCC)OCC1C=CC(n2cc(C)c(=O)[nH]c2=O)O1 (stereo not drawn)	> 8	> 10	136	<13		
CCOC(=O)P(=O)(OCC)OCC1C=CC(n2cc(C)c(=O)[nH]c2=O)O1 (stereo not drawn)	0.5	0.23	136	591	21.7	
CCOC(=O)P(=O)(OCC)OCC1OC(n2cc(C)c(=O)[nH]c2=O)CC1N=[N+]=[N-] (stereo not drawn)	0.167	0.0071	116	16338	0.016	
Cc1cn([C@H]2C[C@H](N=[N+]=[N-])[C@@H](CO)O2)c(=O)[nH]c1=O [ZIDOVUDINE]		0.017	188	11029	0.75	
CCOC(=O)CP(=O)(OCC1C=CC(n2cc(C)c(=O)[nH]c2=O)O1)OC1CCCCC1 (stereo not drawn)		> 10	131	<13		
CCOP(=O)(OCC1C=CC(n2cc(C)c(=O)[nH]c2=O)O1)C(=O)NC (stereo not drawn)	15	0.013	85.7	6592	0.27	
CCOC(=O)CP(=O)(OCC)OCC1OC(n2cc(C)c(=O)[nH]c2=O)CC1N=[N+]=[N-] (stereo not drawn)		0.23	> 224	>974		
Cc1cn([C@H]2C=C[C@@H](CO)O2)c(=O)[nH]c1=O [STAVUDINE]		0.24		1308	23.8	
CCOP(=O)(OCC1C=CC(n2cc(C)c(=O)[nH]c2=O)O1)C(=O)NCCc1ccccc1 (stereo not drawn)	> 20	0.043	66.9	1555		
CCOP(=O)(CC(N)=O)OCC1OC(n2cc(C)c(=O)[nH]c2=O)CC1N=[N+]=[N-] (stereo not drawn)	> 20	0.29	456	1573	1.68	
CCOP(=O)(OCC1OC(n2cc(C)c(=O)[nH]c2=O)CC1N=[N+]=[N-])C(=O)NCCc1ccccc1 (stereo not drawn)	10	0.009	177	19711		
CCOP(=O)(OCC1OC(n2cc(C)c(=O)[nH]c2=O)CC1N=[N+]=[N-])C(N)=O (stereo not drawn)	2.5	0.002	249	124300	0.019	0.117
CCOP(=O)(OCC1C=CC(n2cc(C)c(=O)[nH]c2=O)O1)C(N)=O (stereo not drawn)	7	0.03	214	7143	7.21	0.35
CCOC(=O)CP(=O)(OCC1OC(n2cc(C)c(=O)[nH]c2=O)CC1N=[N+]=[N-])OC1CCCCC1 (stereo not drawn)	> 8	0.4	280	700	1.4	
CCOP(=O)(CC(N)=O)OCC1C=CC(n2cc(C)c(=O)[nH]c2=O)O1 (stereo not drawn)	> 24	5.4	268	49.6	18.8	> 24
CCOP(=O)(OCC1OC(n2cc(C)c(=O)[nH]c2=O)CC1N=[N+]=[N-])C(=O)NC (stereo not drawn)	6	0.00024	113	470416	0.0072	
